Bioassay records from PubChem.
Most compounds without a hit are left out; they make up all but 2.3% or so of the library.
OXTR potentiate: human OXTR potentiation | AID 2445 | activation, % at 3 µM | CHO-OTR cells, Fluo-8 calcium fluorescence, potentiator mode; 0% = oxytocin EC15, 100% = EC100 | hit rate 0.061% among 320,000 | P30559;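 active means activation above that plate's cutoff, the mean activation of tested compounds plus 3 SD, cut at about 6.6% in these data, passing the limit was not always enough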
Target sequence (P30559 whole entry, looked up): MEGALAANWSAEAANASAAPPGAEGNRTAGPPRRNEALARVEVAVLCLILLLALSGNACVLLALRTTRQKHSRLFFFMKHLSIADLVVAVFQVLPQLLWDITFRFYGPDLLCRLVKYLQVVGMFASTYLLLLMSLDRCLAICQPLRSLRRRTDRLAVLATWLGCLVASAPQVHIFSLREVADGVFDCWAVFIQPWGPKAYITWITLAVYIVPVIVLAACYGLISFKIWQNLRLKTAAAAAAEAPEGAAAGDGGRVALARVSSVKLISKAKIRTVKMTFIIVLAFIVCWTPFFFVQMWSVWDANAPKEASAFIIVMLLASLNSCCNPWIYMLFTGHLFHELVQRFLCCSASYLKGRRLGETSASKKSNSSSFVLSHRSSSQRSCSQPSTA
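Assay system: CHO cell line stably expressing human OTR | Also added: Oxytocin at about EC15, sub-maximal agonist stimulus | Times: Compound 6 min at room temperature before oxytocin, 100 s read | Measured by: Fluo-8 intracellular calcium fluorescence, ex 470-495, em 515-575 nm | Controls: EC15 oxytocin alone as 0%, 75 nM oxytocin as 100%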
V1aR counter: V1a receptor agonism, counter-screen for OXTR agonists. P37288. CHO-V1R cells, Fluo-8 calcium fluorescence, agonist mode; 0% DMSO, 100% 3 nM vasopressin. activation, % at 3 µM. hit rate 0.25% among 320,000. AID 2797;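 active means activation above the mean activation of all tested compounds plus 3 SD, per screening run, cut at about 20% in these data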;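 further: signal is peak over basal fluorescence ratio across a 100 second FLIPR read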
TAAR1 antag: antagonists of human TAAR1; CHO RD-HGA16 TAAR1, Fluo-8 calcium fluorescence, antagonist; inhibition, % at 3 µM; hit rate 1.5% among 360,000; AID 624466;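 active means inhibition above a per-plate cutoff, the mean inhibition of test compounds on that plate plus 3 SD, cut at about 49% in these data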
Target sequence (Q96RJ0 whole entry, looked up): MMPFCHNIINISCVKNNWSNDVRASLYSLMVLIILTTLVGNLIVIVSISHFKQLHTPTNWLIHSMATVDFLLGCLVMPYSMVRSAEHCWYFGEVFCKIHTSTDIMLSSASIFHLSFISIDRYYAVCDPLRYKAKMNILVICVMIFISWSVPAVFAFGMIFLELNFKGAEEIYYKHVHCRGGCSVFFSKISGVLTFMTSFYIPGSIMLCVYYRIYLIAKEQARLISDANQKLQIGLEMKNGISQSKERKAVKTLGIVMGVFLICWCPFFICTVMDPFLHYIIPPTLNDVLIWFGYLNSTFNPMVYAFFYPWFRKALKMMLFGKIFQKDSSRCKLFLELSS
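Material: RD-HGA16 CHO cells with stable hTAAR1 and Gα16; Dosing: single nominal final test compound concentration of 3 µM; Schedule: seeding 17-24 h prior, 75-min 37 °C, 30-min RT dye loading; Detection: kinetic Fluo-8 calcium fluorescence measurement; Measure: % inhibition from peak post-agonist over basal fluorescence ratio; Benchmarks: vehicle and agonist controls.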
OXTR ag: activates the human oxytocin receptor | CHO-OTR cells, Fluo-8 calcium fluorescence; normalized: DMSO 0%, oxytocin 100% | activation, % at 3 µM | hit rate 0.32% among 320,000 | AID 2435;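 active means activation above the mean of all tested compounds plus 3 SD, cutoff set per screening run, cut at about 20% in these data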;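 further: peak over basal fluorescence ratio from a 100 s FLIPR kinetic read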
TAAR1 ag: agonists of human TAAR1. CHO RD-HGA16 TAAR1, Fluo-8 calcium fluorescence; vehicle wells 0%, saturating PEA agonist 100%. activation, % at 3 µM. hit rate 0.99% among 360,000;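 active means activation above the mean activation of all test compounds in the run plus 3 SD, cut at about 38% in these data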
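Assay system – CHO-derived RD-HGA16 cells with stable Gα16 and human TAAR1 · Compound dosing – one-point dosing at 3 µM (nominal) · Incubation – 17-24 h seeding, 75 min 37 °C dye, 30 min RT · Measured by – kinetic Fluo-8 calcium fluorescence · Control set – DMSO vehicle as 0%, PEA at EC100 as 100% · Repeats – single well for each compound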
TAAR1 ag conf: confirmation of human TAAR1 agonists; shares compounds with TAAR1 ag; CHO RD-HGA16 TAAR1, Fluo-8 calcium fluorescence; scaled: DMSO 0%, maximal phenethylamine 100%; activation, % at 3 µM; hit rate 82% among 2,400;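 active means activation above a cutoff set at the run's mean compound activation plus 3 SD, cut at about 39% in these data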
Ga16 ag counter: nonselective agonism, TAAR1 counter-screen | CHO-Ga16 parental, Fluo-8 calcium fluorescence; normalized to maximal ATP response, DMSO zero | activation, % at 3 µM | hit rate 50% among 2,400 | shares compounds with TAAR1 ag;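 active means activation above the run cutoff, the mean activation over all tested wells plus 3 SD, cut at about 12% in these data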
TAAR1 desens: TAAR1 response desensitization, agonist counter-screen; CHO RD-HGA16 hTAAR1, Fluo-8 calcium, beta-PEA response inhibition; hit rate 46% among 2,400; shares compounds with TAAR1 ag; inhibition, % at 3 µM;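 active means inhibition above the run cutoff, the mean inhibition of all test compounds plus 3 SD, cut at about 49% in these data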;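 further: beta-PEA stimulus applied at its EC80; loss of beta-PEA calcium signal after compound pretreatment read as receptor desensitization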
Ga16 nonsel ant: nonselective Ga16 antagonism, counter-screen. hit rate 39% among 2,400. AID 651952. shares compounds with TAAR1 ag. CHO-Ga16 ATP-induced calcium, Fluo-8 fluorescence. inhibition, % at 3 µM;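 active means inhibition above the plate's mean compound inhibition plus 3 SD, computed per plate, cut at about 22% in these data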
Of the large screens only hits and unclear results are named; the others gave an inactive call (follow-up assays come after a bar, where shown).

Cn1c(CCN2CCCC2)nc2cc(NS(=O)(=O)c3ccc(Cl)cc3)ccc21	none
COc1ccc(OC)c(-c2oc3ccccc3c(=O)c2O)c1	none
CCCCCCC(=O)N(O)C1CC(=O)N(c2ccc(F)cc2)C1=O (centres undefined)	none
CN(C(=O)c1ccc2ccccc2c1)c1ccccn1	none
COc1ccc(CCNC(=O)C2CC=CCC2C(=O)O)cc1 (centres undefined)	TAAR1 ag 50 | TAAR1 ag conf 60 | Ga16 ag counter inactive | TAAR1 desens inactive | Ga16 nonsel ant inactive
Cc1nc(C(N)=O)c(N)n1CCc1ccccc1	TAAR1 antag 72, TAAR1 ag 98 | TAAR1 ag conf 70 | Ga16 ag counter inactive | TAAR1 desens inactive | Ga16 nonsel ant inactive
C=CCN=C1NC(c2cccc(F)c2)C(C(=O)OC)=C(C)N1Cc1cccc(C(F)(F)F)c1 (centres undefined)	TAAR1 antag 92, TAAR1 ag 107 (no result: OXTR potentiate, V1aR counter, OXTR ag) | TAAR1 ag conf 89 | Ga16 ag counter 55 | TAAR1 desens 92 | Ga16 nonsel ant 73
O=C(N[C@@H](Cc1cccnc1)C(=O)N1CCC[C@H]1C(=O)NCCc1ccccc1Cl)c1ccc(Cl)cc1Cl	TAAR1 antag 66, TAAR1 ag 65 (no result: OXTR potentiate, V1aR counter, OXTR ag) | TAAR1 ag conf 72 | Ga16 ag counter inactive | TAAR1 desens 89 | Ga16 nonsel ant inactive
CCCCC(=O)NNC(=S)NC(=O)c1ccc(C)cc1	TAAR1 ag 98 | TAAR1 ag conf 83 | Ga16 ag counter 82 | TAAR1 desens inactive | Ga16 nonsel ant 40
Cc1cccc(C(=O)NC(=S)N2CCc3ccccc3C2)c1	TAAR1 ag 61.9 | TAAR1 ag conf 65.4 | Ga16 ag counter inactive | TAAR1 desens inactive | Ga16 nonsel ant inactive
Cn1c(C(=O)N2CCN(c3nc4ccccc4s3)CC2)cc2sccc21	TAAR1 ag 46 | TAAR1 ag conf inactive | Ga16 ag counter 14 | TAAR1 desens inactive | Ga16 nonsel ant 25
COc1cccc(NC(=O)CN(C)C(=O)CNC(=O)c2ccc3ccccc3c2)c1	none
O=C(CSc1nnc(CNc2ccccc2)o1)N1CCc2ccccc21	TAAR1 antag 75.0, TAAR1 ag 74.1 | TAAR1 ag conf inactive | Ga16 ag counter inactive | TAAR1 desens inactive | Ga16 nonsel ant inactive
CCCc1cc(=O)[nH]c(SCC(=O)Nc2oc(C)c3c(C)n[nH]c(=O)c23)n1	none
O=C(C[n+]1ccccc1)N/N=C/c1cc(Br)ccc1O	none
O=C(CCC(=O)Nc1ccc(F)cc1)N/N=C/c1ccccc1O	TAAR1 ag 54 | TAAR1 ag conf 72 | Ga16 ag counter inactive | TAAR1 desens inactive | Ga16 nonsel ant inactive
CC1Cc2ccccc2N1C(=O)CN1C(=O)NC(C)(c2ccc3c(c2)OCCO3)C1=O (centres undefined)	TAAR1 ag 53 | TAAR1 ag conf 43 | Ga16 ag counter inactive | TAAR1 desens inactive | Ga16 nonsel ant inactive
CC(=O)Nc1nc(-c2ccc3c(c2)CCN3S(C)(=O)=O)cs1	none
O=C(NCc1cccc(F)c1)c1cccc2c1C(=O)c1ccc(N3CCOCC3)cc1S2(=O)=O	none
Cc1cccc(-c2ccc([N+](=O)[O-])cc2CN2CCN(c3ncc(Cc4ccccc4)cn3)CC2)c1	none (no result: OXTR potentiate, V1aR counter, OXTR ag)
Cc1cccc(N(Cc2ccc(Cl)cc2)S(C)(=O)=O)c1	none
OCCNc1ncnc2c1cnn2Cc1ccccc1	none (no result: OXTR potentiate, V1aR counter, OXTR ag)
CC(=NCCc1ccccc1)C1=C(O)COC1=O	TAAR1 ag 83 | TAAR1 ag conf 78 | Ga16 ag counter inactive | TAAR1 desens inactive | Ga16 nonsel ant inactive
O=C(Nc1ccc(Cl)c(C(F)(F)F)c1)NC1CC2CCCC(C1)N2C1CC1 (centres undefined)	TAAR1 ag 68.4 | TAAR1 ag conf 70.5 | Ga16 ag counter 24.8 | TAAR1 desens inactive | Ga16 nonsel ant 25.4
O=C(NC(=S)Nc1ccccc1N1CCCCC1)c1ccc(-c2cccc([N+](=O)[O-])c2)o1	none
O=C(Nc1ccc(C(F)(F)F)cc1)c1ccccc1	TAAR1 antag 63, TAAR1 ag 52 | TAAR1 ag conf inactive | Ga16 ag counter 12 | TAAR1 desens inactive | Ga16 nonsel ant inactive
COCc1cc(C)nc(N2CCCCC2)c1C#N	none
Cc1ccccc1CN1[C@@H](C)[C@H](c2ccccc2)Oc2cccc(NCC(C)C)c2S1(=O)=O	none (no result: OXTR potentiate, V1aR counter, OXTR ag)
CC(OC(=O)Cn1[nH]c(=O)c2ccccc2c1=O)C(=O)Nc1ccc(Cl)cn1 (centres undefined)	none
CCOc1cccc(/C=N/NC(=S)Nc2ccccc2[N+](=O)[O-])c1O	none
COCCn1c(SCC(=O)N2CCCCCC2)nc2c([nH]c3ccccc32)c1=O	none
C=CCN=C1NC(c2cccc(Cl)c2)C(C(=O)OC)=C(C)N1Cc1cccc(C(F)(F)F)c1 (centres undefined)	TAAR1 antag 81, TAAR1 ag 67 (no result: OXTR potentiate, V1aR counter, OXTR ag) | TAAR1 ag conf inactive | Ga16 ag counter 27 | TAAR1 desens 56 | Ga16 nonsel ant 51
O=C(Nc1cccc(Cl)c1Cl)c1csc([C@H]2C[C@H](O)[C@@H](CO)O2)n1	none (no result: OXTR potentiate, V1aR counter, OXTR ag)
CC1=CC(=O)CC(C)(C)[C@@]1(O)/C=C/[C@@H](C)O[C@@H]1O[C@H](CO)[C@@H](O)[C@H](O)[C@H]1O	none
Cc1cccc(N2C(=O)C(O)=C(C(=O)c3cccs3)C2c2ccc(C(C)C)cc2)n1 (centres undefined)	V1aR counter 33, OXTR ag 33, TAAR1 ag 69 | TAAR1 ag conf 80 | Ga16 ag counter 67 | TAAR1 desens 51 | Ga16 nonsel ant 33
O=C(NCc1ccc(Cl)c(Cl)c1)c1cc(C2CCCCN2C(=O)c2ccccn2)on1 (centres undefined)	none (no result: OXTR potentiate, V1aR counter, OXTR ag)
CC(Oc1ccc(Cl)cc1)C(=O)Nc1ccc(S(=O)(=O)N2CCOCC2)cc1 (centres undefined)	V1aR counter 28, OXTR ag 30, TAAR1 ag 110 | TAAR1 ag conf 114 | Ga16 ag counter 72 | TAAR1 desens 75 | Ga16 nonsel ant 42
O=C(NCCc1ccccc1)c1cc(-c2ccco2)on1	TAAR1 ag 47 | TAAR1 ag conf 44 | Ga16 ag counter inactive | TAAR1 desens inactive | Ga16 nonsel ant inactive
